Most compounds without a hit are left out; they make up all but 2.1% or so of the library.
C2C12 statin – suppression of simvastatin myotoxicity; 330,000 compounds, 0.78% hits; rescue of ATP level, % at 7.49 µM; AID 602340; C2C12 myotubes + simvastatin, ATP luminescence, 48 h; scaled: DMSO 0, geranylgeraniol control 100;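 active means mean ATP rescue above about 67%, or every replicate alone reaching that limit, limit read from the data, passing the limit was not always enough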;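 further: myotubes were challenged with 10 µM simvastatin during compound exposure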
ASAP1 GAP inh – ASAP1 ArfGAP inhibition. ASAP1-stimulated ARF1 GTP hydrolysis, GDP FP detection. inhibition, % at 16.5 µM. Q9ULH1. 360,000 compounds, 0.19% hits; in the data active means inhibition above about 25%
APOBEC3A inh – inhibitors of human APOBEC3A DNA deaminase. 330,000 compounds, 0.41% hits. inhibition, % at 20 µM. recombinant A3A, FAM/TAMRA ssDNA deamination fluorescence. P31941;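 active means at least 40% inhibition at 20 µM here, with at most 30% in a related deaminase screen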
Mot1-301 SUMO – inhibitors of SUMOylation pathway: yeast Mot1-301 growth rescue | S. cerevisiae Mot1-301 growth rescue, ATP luminescence, 38.5C; percent above DMSO median, 100 means doubled | growth rescue, % at 18.8 µM | 320,000 compounds, 1% hits;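 active means every valid replicate shows activation above 250% relative to neutral control wells; inactive means the rest, any valid replicate at or below 250%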
APOBEC3G inh – inhibitors of human APOBEC3G DNA deaminase. Q9HC16. AID 493012. 330,000 compounds, 0.28% hits. inhibition, % at 20 µM. recombinant A3G, ssDNA deamination FAM/TAMRA fluorescence;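 active means inhibition of at least 40% at 20 µM, with no more than 30% in the related APOBEC3A deaminase screen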
Target sequence (Q9HC16 whole entry, looked up): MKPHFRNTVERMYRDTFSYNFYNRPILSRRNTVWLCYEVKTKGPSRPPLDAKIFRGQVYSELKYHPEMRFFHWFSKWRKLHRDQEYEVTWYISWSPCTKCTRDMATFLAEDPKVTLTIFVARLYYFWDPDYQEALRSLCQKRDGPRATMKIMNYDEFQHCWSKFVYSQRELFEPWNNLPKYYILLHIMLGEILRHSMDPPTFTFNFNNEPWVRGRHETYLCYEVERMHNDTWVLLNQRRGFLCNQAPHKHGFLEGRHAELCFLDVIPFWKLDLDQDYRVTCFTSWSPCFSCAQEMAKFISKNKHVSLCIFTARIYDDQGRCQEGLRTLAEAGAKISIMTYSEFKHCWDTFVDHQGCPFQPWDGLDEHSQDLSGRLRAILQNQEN
ARFGAP1 inh – inhibits rat ARF GTPase activating protein 1. Q62848. Arfgap1-stimulated ARF1 GTP hydrolysis, GDP FP detection. inhibition, % at 16.5 µM. 360,000 compounds, 0.26% hits;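 active means inhibition above a per-plate limit, mean inhibition of low control wells plus 3 SD, cut at about 25% in these data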
Target sequence (Q62848 1-136 limits assumed): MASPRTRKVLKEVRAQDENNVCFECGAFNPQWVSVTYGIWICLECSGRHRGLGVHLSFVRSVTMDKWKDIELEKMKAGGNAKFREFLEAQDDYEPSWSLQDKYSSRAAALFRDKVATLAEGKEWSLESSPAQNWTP
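Assay system: purified rat His6-Arfgap1 residues 1-136 (GAP domain); Reagent: human Δ17 ARF1 bound to GTP; Dosing: 16.5 µM single point, 1.26% DMSO; Times: GTP hydrolysis reaction 2 h at 25 °C; Signal: FP, GDP Alexa 633 tracer displaced from anti-GDP antibody, 620/688 nm; Measure: % inhibition from polarization.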
Mot1 SUMO dose – yeast SUMO pathway inhibition in dose response; shares compounds with Mot1-301 SUMO; S. cerevisiae Mot1-301 galactose growth, ATP luminescence, 24 h; -100 = growth of slx-deleted rescue strain; growth activity, percent, % at 42 µM; 2,300 tested, under 10 active; AID 493004;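 active means Signal drops as the depositor expects, and the fitted half-maximal dose is no more than ten times the top valid tested dose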;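 further: more negative values mean stronger growth rescue toward the control strain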
Hits are given with their value; 0 = inactive; - = not tested or not shown; + = active, no number.

SMILES	C2C12 statin	ASAP1 GAP inh	APOBEC3A inh	Mot1-301 SUMO	APOBEC3G inh	ARFGAP1 inh	Mot1 SUMO dose
O=C(CSc1nnc2ccccn12)NNC(=O)c1ccccc1	-	0	0	0	0	0	-
Cc1ccnc(NC(c2cccnc2)c2ccc3cccnc3c2O)c1 (stereo not given)	-	0	0	+	0	0	0
CCOC(=O)C1(CCOc2ccccc2)CCN(Cc2cccc(OC)c2O)CC1	0	0	0	517	0	0	0
COC(=O)C[C@@H]1CC[C@@H]2[C@@H](COc3ccc(NS(=O)(=O)c4ccccc4F)cc3C(=O)N2C)O1	0	-	-	-	-	-	-
CCOC(=O)c1[nH]c2ccc(F)cc2c1NC(=O)CCN1CCOCC1	-	0	0	383	0	0	0
CC/C(=N\NC(=O)c1nnn(-c2nonc2N)c1-c1cccs1)c1ccccc1	0	0	0	371	0	0	0
CCCc1ccccc1OCCNC(C)=O	0	0	0	+	0	0	0
CNC[C@H]1Oc2cc(C#CCN(C)C)ccc2S(=O)(=O)N([C@@H](C)CO)C[C@@H]1C	0	-	-	-	-	-	-
CC(C)C1=CC(=Nc2ccc(S(N)(=O)=O)cc2)C=C(C(C)C)C1=O	0	0	0	+	0	0	0
O=c1oc(-c2ccc(O)c(O)c2)cc2cccc(O)c12	0	0	0	-	0	0	-
O=C(NCc1csc(-c2cccs2)n1)Nc1ccc(C(F)(F)F)cc1	-	0	0	0	0	0	-
Cc1cc(C)cc(C(=O)NCC(=O)N2CCN(c3cccc(Cl)c3)CC2)c1	0	0	0	0	0	0	-
COc1ccc(N2C(=O)CCC(C(=O)NCc3cccnc3)C2c2ccc(OC)c(OC)c2)cc1 (stereo not given)	-	0	0	359	0	0	0
Cc1cccc2nc3ccccc3cc12	0	0	0	576.4	0	0	0
Cc1cccc(C(=O)NNC(=O)c2cc3cc4ccccc4nc3s2)c1	0	0	0	0	0	0	-
C/C=C\C=C/C(=O)Nc1cccc(C2=NOC3(C2)C[C@@H](C(N)=O)N(C(=O)c2ccccc2)C3)c1 (stereo not given in full)	-	-	0	433.3	0	-	0
C[C@H]1CCCCO[C@H](CN(C)Cc2ccc3c(c2)OCO3)[C@@H](C)CN([C@@H](C)CO)C(=O)c2cc(NC(=O)C3CCCCC3)ccc2O1	0	-	-	-	-	-	-
CNC(=O)C[C@H]1CC[C@@H]2[C@H](COc3ccc(NC(=O)c4ccccc4Cl)cc3C(=O)N2C)O1	0	-	-	-	-	-	-
CCCOc1ccc(CCc2n[nH]c(=S)n2-c2ccccc2)cc1	-	0	0	0	0	0	-
COC(=O)C(CC(C)C)NC(=O)CNC(=O)c1ccccc1C (stereo not given)	-	0	0	+	0	0	0
COC(=O)c1ccc(NC(=O)Nc2ccc(F)cc2)cc1	0	0	0	0	0	0	-
CC(C)C[C@H]1CN=C(Nc2ccccc2)N1CCC1CCCC1	0	0	0	0	0	0	-
O=C(NCCNc1ccc(Cl)cc1[N+](=O)[O-])c1ccccc1F	0	0	0	474	0	0	0
CCC(CC)C(=O)N1CCCC(c2nc(-c3cccs3)no2)C1 (stereo not given)	0	0	0	503	0	0	0
COc1ccc(NC(=O)CN(C)C(=O)/C=C/c2cn(-c3ccccc3)nc2-c2ccc(F)cc2)cc1	-	0	0	567	0	0	0
SMILES	C2C12 statin	ASAP1 GAP inh	APOBEC3A inh	Mot1-301 SUMO	APOBEC3G inh	ARFGAP1 inh	Mot1 SUMO dose
C[C@@H]1CN([C@H](C)CO)S(=O)(=O)c2ccc(C#CC3CC3)cc2O[C@@H]1CN(C)C(=O)c1cnccn1	0	-	-	-	-	-	-
Fc1ccccc1-n1cc(-c2ccccc2)[nH]c1=S	0	0	0	450.1	0	0	0
COc1cc(NC(=O)CCN2CCN(Cc3ccccc3)CC2)cc(OC)c1	0	0	0	695.8	0	0	0
COc1cc(NC(=O)CN2CCN(CC(=O)Nc3ccccc3OC)CC2)cc(OC)c1	0	0	0	518.1	0	0	0
N=c1n(CCCOc2ccc(Br)cc2)c2ccccc2n1CC(N)=O	0	0	0	363.0	0	0	0
CN1C(=S)SC2CS(=O)(=O)CC21C (stereo not given)	-	0	0	516.8	0	0	0
COc1ccccc1N1CCN(C(=O)c2ccc(-c3ccccc3)cc2)CC1	0	0	0	+	0	0	0
O=C(N/N=C/c1cc([N+](=O)[O-])ccc1N1CCCCCC1)c1ccccn1	-	0	0	0	0	0	-
COc1ccc(/C=C2\SC(=O)N(CC(=O)Nc3ccc(O)cc3)C2=O)cc1OC	0	0	0	0	0	0	-
CCC(=O)Nc1ccc2c(c1)C(=O)N(C)C[C@H](OC)[C@H](C)CN(CC1CC1)[C@@H](C)CO2	0	-	-	-	-	-	-
O=C(C[C@@H]1CC[C@@H](NS(=O)(=O)c2ccc(F)cc2)[C@@H](CO)O1)N1CCc2ccccc2C1	0	-	-	-	-	-	-
O=C(Cc1ccc(S(=O)(=O)N2CCCC2)s1)N1CCN(c2ccccc2)CC1	-	0	0	0	0	0	-
CCNS(=O)(=O)c1ccc(NC(=O)Cc2ccc(F)cc2)cc1	0	0	0	0	0	0	-
CCOC(=O)N1CCN(c2cc3[nH]c(=S)[nH]c3cc2F)CC1	0	0	0	399.7	0	0	0
CC(C)C(=O)Nc1cccc(-c2nc3ncccc3o2)c1	0	0	0	+	0	0	0
C[C@H]1CN([C@@H](C)CO)C(=O)Cc2cc(NC(=O)Cc3cn(C)c4ccccc34)ccc2O[C@@H]1CN(C)Cc1ccc(-c2ccccc2)cc1	0	-	-	-	-	-	-
Cc1csc(=O)n1CC(=O)OCC(=O)Nc1cc([N+](=O)[O-])ccc1Cl	0	0	0	485	0	0	0
COCCCNC(=O)CN(Cc1ccccc1)S(=O)(=O)c1ccccc1	0	0	0	0	0	0	-
N#CCC(=O)N/N=C/c1ccc(OS(=O)(=O)c2ccccc2)cc1	-	0	0	845.8	0	0	0
CC(=O)N1c2ccc([N+](=O)[O-])cc2NC(=O)CC1C (stereo not given)	-	0	0	600.2	0	0	0
CCOc1ccccc1NC(=O)c1ccc2c(c1)C(=O)N(CC(C)C)C2=O	0	0	0	550.9	0	0	0
COc1ccc(C(=O)COc2ccc3ccc(=O)oc3c2)cc1	0	0	0	426	0	0	0

Screening results: PubChem, several laboratories
